Where “and” joins values, the source holds several entries; their conditions need not be identical. Equal entries are not always repeated.
Assays:
[1] = Solubility was determined; INS= less than 0.1; type: physicochemical
P388 [2] = assay: Compound was tested for antitumor activity in P-388 lymphocytic leukemia system at 200 mg/kg dose levels per injection; 3/6; type: functional, Mus musculus
Procedure, shortened: (§1)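 P-388 leukemia in animals, Q01D×09 schedule: dose given daily for 9 days, in mg/kg per injection. Read-outs are survivors on day 4 (live/total animals), body-weight difference test minus control (g), and % T/C (median lifetime of treated ÷ median lifetime of controls × 100). Some compounds were tested in independent runs at different times.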

P388 [3] = assay: Compound was tested for antitumor activity in P-388 lymphocytic leukemia system at 200 mg/kg dose levels per injection; 4/6; type: functional, Mus musculus; procedure, shortened: as §1
P388 [4] = assay: (§2) Antitumor activity in P-388 lymphocytic leukemia system at 100 mg/kg dose levels per injection.; type: functional, Mus musculus; procedure, shortened: as §1
P388 [5] = assay: as §2; type: functional, Mus musculus; remark: listed apart in the source
Procedure, shortened: (§3)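 P-388 leukemia in vivo, dosed Q01D×09 (one injection daily for 9 days, mg/kg per injection). Activity is %T/C, the median lifetime of treated animals divided by that of controls, ×100. Live animals on day 4 were counted against the total (survivors day 4). Repeat tests were done independently at different times.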

P388 [6] = assay: Antitumor activity in P-388 lymphocytic leukemia system at 25 mg/kg dose levels per injection.; type: functional, Mus musculus; procedure, shortened: as §1
P388 [7] = assay: (§4) Antitumor activity in P-388 lymphocytic leukemia system at 50 mg/kg dose levels per injection.; type: functional, Mus musculus; procedure, shortened: as §1
P388 [8] = assay: Antitumor activity in P-388 lymphocytic leukemia system and the difference in body weight calculated at 100 mg/kg dose levels per injection.; type: functional, Mus musculus
P388 [9] = assay: Antitumor activity in P-388 lymphocytic leukemia system and the difference in body weight was calculated at 200 mg/kg dose levels per injection.; type: functional, Mus musculus
P388 [10] = assay: Antitumor activity in P-388 lymphocytic leukemia system and the difference in body weight was calculated at 25 mg/kg dose levels per injection.; type: functional, Mus musculus
P388 [11] = assay: Antitumor activity in P-388 lymphocytic leukemia system and the difference in body weight was calculated at 50 mg/kg dose levels per injection.; type: functional, Mus musculus
P388 [12] = assay: Compound was tested for antitumor activity in P-388 lymphocytic leukemia system at 200 mg/kg dose levels per injection.; type: functional, organism-based; design: dose 200 mg/kg; details: Mus musculus; procedure, shortened: as §3
P388 [13] = assay: Antitumor activity in P-388 lymphocytic leukemia system at 25 mg/kg dose levels per injection; type: functional, Mus musculus; procedure, shortened: as §3
P388 [14] = assay: as §4; type: functional, Mus musculus; procedure, shortened: as §3; remark: listed apart in the source
P388 [15] = assay: Compound was tested for antitumor activity in P-388 lymphocytic leukemia system at 50 mg/kg dose levels per injection; 6/6; type: functional, Mus musculus; procedure, shortened: as §1
P388 [16] = assay: (§5) Antitumor activity in P-388 lymphocytic leukemia system at 200 mg/kg dose levels per injection.; type: functional, Mus musculus; procedure, shortened: as §1
P388 [17] = assay: Compound was tested for antitumor activity in P-388 lymphocytic leukemia system. at 400 mg/kg dose levels per injection; Toxic; type: functional, organism-based; design: dose 400 mg/kg; details: Mus musculus; procedure, shortened: as §3
P388 [18] = assay: Compound was tested for antitumor activity in P-388 lymphocytic leukemia system at 400 mg/kg dose levels per injection; 6/6; type: functional, Mus musculus; procedure, shortened: as §1
P388 [19] = assay: Compound was tested for antitumor activity in P-388 lymphocytic leukemia system. The difference in body weight was calculated at 25 mg/kg dose levels per injection; type: functional, Mus musculus
P388 [20] = assay: Compound was tested for antitumor activity in P-388 lymphocytic leukemia system and the difference in body weight was calculated at 400 mg/kg dose levels per injection; type: functional, Mus musculus
P388 [21] = assay: as §5; type: functional, Mus musculus; details: 200 mg/kg; procedure, shortened: as §3
P388 [22] = assay: Compound was tested for antitumor activity in P-388 lymphocytic leukemia system at 25 mg/kg dose levels per injection; type: functional, Mus musculus; procedure, shortened: as §3
[23] = Solubility was determined; type: physicochemical
P388 [24] = assay: Compound was tested for antitumor activity in P-388 lymphocytic leukemia system at 200 mg/kg dose levels per injection; 5/6; type: functional, Mus musculus; procedure, shortened: as §1
P388 [25] = assay: Compound was tested for antitumor activity in P-388 lymphocytic leukemia system at 50 mg/kg dose levels per injection;6/6; type: functional, Mus musculus; procedure, shortened: as §1
P388 [26] = assay: Compound was tested for antitumor activity in P-388 lymphocytic leukemia system. at 200 mg/kg dose levels per injection; Toxic; type: functional, organism-based; design: dose 200 mg/kg; details: Mus musculus; procedure, shortened: as §3
P388 [27] = assay: Compound was tested for antitumor activity in P-388 lymphocytic leukemia system at 200 mg/kg dose levels per injection; 2/6; type: functional, Mus musculus; procedure, shortened: as §1
P388 [28] = assay: Compound was tested for antitumor activity in P-388 lymphocytic leukemia system at 100 mg/kg dose levels per injection; 5/6; type: functional, Mus musculus; procedure, shortened: as §1
P388 [29] = assay: Compound was tested for antitumor activity in P-388 lymphocytic leukemia system at 100 mg/kg dose levels per injection; Toxic; type: functional, organism-based; design: dose 100 mg/kg; details: Mus musculus; procedure, shortened: as §3
P388 [30] = assay: Compound was tested for antitumor activity in P-388 lymphocytic leukemia system at 200 mg/kg dose levels per injection; 5/5; type: functional, Mus musculus; procedure, shortened: as §1
P388 [31] = assay: Compound was tested for antitumor activity in P-388 lymphocytic leukemia system at 400 mg/kg dose levels per injection; 5/5; type: functional, Mus musculus; procedure, shortened: as §1
P388 [32] = assay: Compound was tested for antitumor activity in P-388 lymphocytic leukemia system 25 mg/kg dose levels per injection; type: functional, Mus musculus; procedure, shortened: as §3
P388 [33] = assay: Compound was tested for antitumor activity in P-388 lymphocytic leukemia system. at 400 mg/kg dose levels per injection; type: functional, Mus musculus; procedure, shortened: as §3
P388 [34] = assay: Compound was tested for antitumor activity in P-388 lymphocytic leukemia system at 100 mg/kg dose levels per injection; 5/5; type: functional, Mus musculus; procedure, shortened: as §1
P388 [35] = assay: Compound was tested for antitumor activity in P-388 lymphocytic leukemia system at 50 mg/kg dose levels per injection; 5/5; type: functional, Mus musculus; procedure, shortened: as §1
P388 [36] = assay: Compound was tested for antitumor activity in P-388 lymphocytic leukemia system at 200 mg/kg dose levels per injection; 0/6; type: functional, Mus musculus; procedure, shortened: as §1
P388 [37] = assay: Compound was tested for antitumor activity in P-388 lymphocytic leukemia system at 12.5 mg/kg dose levels per injection; 6/6; type: functional, Mus musculus; procedure, shortened: as §1
P388 [38] = assay: Compound was tested for antitumor activity in P-388 lymphocytic leukemia system and the difference in body weight was calculated at 12.5 mg/kg dose levels per injection; type: functional, Mus musculus
P388 [39] = assay: Compound was tested for antitumor activity in P-388 lymphocytic leukemia system at 12.5 mg/kg dose levels per injection; type: functional, Mus musculus; procedure, shortened: as §3
P388 [40] = assay: Compound was tested for antitumor activity in P-388 lymphocytic leukemia system at 100 mg/kg dose levels per injection; 0/6; type: functional, Mus musculus; procedure, shortened: as §1
P388 [41] = assay: Compound was tested for antitumor activity in P-388 lymphocytic leukemia system at 100 mg/kg dose levels per injection; 3/6; type: functional, Mus musculus; procedure, shortened: as §1

SMILES | Solubility [1] | Survivors at day 4 (P388 [3]) | Survivors at day 4 (P388 [4]) | T/C (P388 [5]; 100 mg/kg) | Survivors at day 4 (P388 [6]) | Survivors at day 4 (P388 [7]) | Weight difference (P388 [8]; 100 mg/kg) | Weight difference (P388 [9]; 200 mg/kg) | Weight difference (P388 [10]; 25 mg/kg) | Weight difference (P388 [11]; 50 mg/kg) | T/C (P388 [12]) | T/C (P388 [13]; 25 mg/kg) | T/C (P388 [14]; 50 mg/kg) | Survivors at day 4 (P388 [16]) | Weight difference (P388 [20]) | T/C (P388 [21]) | T/C (P388 [22]) | Solubility [23] | T/C (P388 [5]) | Weight difference (P388 [8]) | other results
O=C1C2C3C=CC(C2C(=O)N1CN1CCOCC1)C1C2C(=O)N(CN4CCOCC4)C(=O)C2C31 (stereo not given) | Insoluble | 4 | 6 | 120% and 174% | 6 | 6 | -4.8 g and -3.9 g | -6.2 g and -5.9 g | -1 g and -0.9 g | -1.7 g and -1.5 g | Toxic | 120% and 125% | 148% and 141% | – | – | – | – | – | – | – | Survivors at day 4 (P388 [2]): 3; Survivors at day 4 (P388 [15]): 6
O=C1C2C3C=CC(C2C(=O)N1CN1CCSCC1)C1C2C(=O)N(CN4CCSCC4)C(=O)C2C31 (stereo not given) | Insoluble | – | 6 | 148% and 165% | 6 | 6 | -2.9 g and -2.1 g | -5.1 g and -5.2 g | – | -1.4 g and -2.1 g | – | – | 166% and 121% | 6 | -5.7 g | 166% and 194% | 99% | – | – | – | T/C (P388 [17]): Toxic; Survivors at day 4 (P388 [18]): 6; Weight difference (P388 [19]): -1.3 g
O=C1C2C3CCC(C2C(=O)N1CO)C1C2C(=O)N(CO)C(=O)C2C31 (stereo not given) | – | – | 6 | – | 6 | – | – | – | – | – | – | – | – | – | – | – | – | 1% | 205% | -3.3 g | Survivors at day 4 (P388 [24]): 5; Survivors at day 4 (P388 [25]): 6; Weight difference (P388 [9]): -4.7 g; Weight difference (P388 [10]): 0.1 g; Weight difference (P388 [11]): -1.8 g; T/C (P388 [13]): 102%; T/C (P388 [14]): 145%; T/C (P388 [26]): Toxic
O=C(O)CCC(=O)OCN1C(=O)C2C3C=CC(C2C1=O)C1C2C(=O)N(COC(=O)CCC(=O)O)C(=O)C2C31 (stereo not given) | – | 4 | 6 | – | 6 | 6 | -4.4 g and -3.1 g | -6.7 g and -6.9 g | – | – | Toxic | 103% and 107% | 115% and 116% | – | – | – | – | – | 165% | – | Survivors at day 4 (P388 [27]): 2; Survivors at day 4 (P388 [28]): 5; T/C (P388 [29]): Toxic
CC(=O)OCN1C(=O)C2C3C=CC(C2C1=O)C1C2C(=O)N(COC(C)=O)C(=O)C2C31 (stereo not given) | Insoluble | – | 6 | 118% and 155% | 6 | 6 | – | – | – | -0.4 g and -0.7 g | – | – | 140% and 115% | 6 | -2.2 g | 180% and 133% | 117% | – | – | – | Survivors at day 4 (P388 [30]): 5; Survivors at day 4 (P388 [31]): 5; Weight difference (P388 [32]): -0.1 g; T/C (P388 [33]): 208%; Survivors at day 4 (P388 [34]): 5; Survivors at day 4 (P388 [35]): 5
O=C1C2C3C=CC(C2C(=O)N1CO)C1C2C(=O)N(CO)C(=O)C2C31 (stereo not given) | – | – | – | – | 6 | 6 | – | – | -2.5 g and -3.3 g | -5.6 g and -6.5 g | Toxic | 140% and 157% | 195% and 208% | – | – | – | – | 0.8% | – | -8.2 g | Survivors at day 4 (P388 [36]): 0; Survivors at day 4 (P388 [37]): 6; T/C (P388 [29]): Toxic; Weight difference (P388 [38]): -0.7 g; T/C (P388 [39]): 105%; Survivors at day 4 (P388 [40]): 0; Survivors at day 4 (P388 [41]): 3
